Calls of active or inactive are those of the source. The calls are words filed in the database; no cut-off is given here.

This note sets out measurements from ChEMBL document CHEMBL1212825, “Synthesis and structure-activity relationships of N-(2-oxo-3-oxetanyl)amides as N-acylethanolamine-hydrolyzing acid amidase inhibitors” (J Med Chem, 2010).

The target in data set [1] is T1, N-acylethanolamine-hydrolyzing acid amidase (Rattus norvegicus, UniProt Q5KTC7).
T1 sequence (Q5KTC7 whole entry): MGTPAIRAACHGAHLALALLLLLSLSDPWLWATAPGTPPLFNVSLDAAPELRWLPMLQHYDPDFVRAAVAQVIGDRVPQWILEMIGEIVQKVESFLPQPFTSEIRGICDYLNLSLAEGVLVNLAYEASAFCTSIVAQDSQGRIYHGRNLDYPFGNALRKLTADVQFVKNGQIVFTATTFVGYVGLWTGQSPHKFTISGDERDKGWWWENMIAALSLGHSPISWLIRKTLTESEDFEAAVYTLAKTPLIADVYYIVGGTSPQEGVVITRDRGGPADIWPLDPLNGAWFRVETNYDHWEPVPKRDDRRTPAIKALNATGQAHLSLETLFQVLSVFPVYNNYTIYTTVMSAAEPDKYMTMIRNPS
Nature of the data set: Inhibition of rat recombinant NAAA expressed in HEK293 cells after 30 mins. Format: cell-based. The method, boiled down:
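Rat NAAA (full-length coding sequence cloned from rat brain cDNA, Flag-tagged) stably expressed in HEK293 cells, selected with G418 0.3 mg/mL. Enzyme taken as 105,000 g supernatant after freeze-thaw of the 12,000 g pellet. Incubated at 37 °C for 30 min in 50 mM sodium hydrogen phosphate pH 5.0 with 0.1% Triton X-100, 3 mM DTT and 50 μM heptadecenoylethanolamide substrate. IC50 reported.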

Data set [2] has as its system Mus musculus. Kind of data set: Antiinflammatory activity in polyethylene sponges implanted mouse assessed as reduction of carrageenan-induced leukocyte infiltration compound administered into sponges. It counts as functional, organism-based.
For data set [3], the system named is Mus musculus. Nature of the data set: Antiinflammatory activity in polyethylene sponges implanted mouse assessed as inhibition of carrageenan-induced reduction of palmitoylethanolamine level compound administered into sponges. It counts as functional, organism-based. The procedure, abridged:
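Mice received subcutaneous polyethylene sponges (1 cm3, 2 per mouse) under dorsal skin. Each sponge was instilled with carrageenan 1.0% in 90 μL sterile saline plus drug or vehicle (DMSO, 10 μL/sponge), with drugs given over a range of doses. PEA measured by LC/MS.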

Data set [4] addresses T2, N-acylethanolamine-hydrolyzing acid amidase (Rattus norvegicus) (UniProt Q5KTC7).
T2 sequence (whole entry): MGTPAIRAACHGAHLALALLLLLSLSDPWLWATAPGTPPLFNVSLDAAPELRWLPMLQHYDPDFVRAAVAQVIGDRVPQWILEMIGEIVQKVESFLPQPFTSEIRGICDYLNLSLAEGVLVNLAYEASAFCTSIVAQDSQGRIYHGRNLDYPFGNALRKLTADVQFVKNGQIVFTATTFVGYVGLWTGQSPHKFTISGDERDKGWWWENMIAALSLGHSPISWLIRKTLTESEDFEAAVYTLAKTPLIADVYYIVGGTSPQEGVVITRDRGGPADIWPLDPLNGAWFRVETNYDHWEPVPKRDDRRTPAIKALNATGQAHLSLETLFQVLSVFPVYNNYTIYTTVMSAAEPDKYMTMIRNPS
Kind of data set: Inhibition of rat recombinant NAAA expressed in HEK293 cells assessed as recovered initial enzyme activity at 10 uM after 12 hrs of dialysis; values are per cent of control.

Substrate in data set [5]: O=C(N[C@H]1COC1=O)c1ccc(-c2ccccc2)cc1
The conditions noted are these: Rattus norvegicus; HEK293; 200 nM.

Substrate in data set [6]: O=C(N[C@H]1COC1=O)c1ccc(-c2ccccc2)cc1
The conditions noted are these: Rattus norvegicus; HEK293; 200 nM. This is another data set of the same source.

Substrate in data set [7]: O=C(N[C@H]1COC1=O)c1ccc(-c2ccccc2)cc1
The following applies: Rattus norvegicus; HEK293; 100 nM.

Substrate in data set [8]: O=C(N[C@H]1COC1=O)c1ccc(-c2ccccc2)cc1
The conditions noted are these: Rattus norvegicus; HEK293; 100 nM. This is another data set of the same source.

On to `O=C(N[C@H]1COC1=O)c1ccc(OCc2ccccc2)cc1`, for which, in data set [1], the IC50 (commonly the midpoint of a concentration-inhibition curve) is 90 nM.
Still for that read-out and setting: then `COc1ccc2cc(C(=O)N[C@H]3COC3=O)ccc2c1`, with 400 nM.
Still for that read-out and setting: in the case of `CCCCCCC(=O)N[C@H]1COC1=O` it was 460 nM.
On to `O=C(N[C@H]1COC1=O)c1cccc(-c2ccccc2)c1`, for which the half-maximal inhibitory concentration (IC50) in data set [1] was found to be 4400 nM.
Still for that read-out and setting: then `C[C@H]1OC(=O)[C@H]1NC(=O)CCc1ccccc1`, with greater than 100000 nM.
In the case of `O=C(CCc1ccccc1)N[C@H]1COC1=O`, the outcome in the data set on Mus musculus [2] was Active. In addition, in the data set with Mus musculus [3], the Activity result is “Dose-dependent effect”. Besides, the residual activity (usually what remains of the control signal, in per cent) in data set [4] is 44%.
On to `O=C(N[C@H]1COC1=O)c1ccc(-c2ccccc2)cc1`, for which the outcome in the data set on Mus musculus [2] was Active. Further, in the data set with Mus musculus [3], the Activity result is “Dose-dependent effect”.
As for `O=C(CCCCCCc1ccccc1)N[C@H]1COC1=O`, the 50% inhibitory concentration (IC50) in data set [1] is 1500 nM.
The same measure, in the same setting: then `CCOC(=O)c1ccc2cc(C(=O)N[C@H]3COC3=O)ccc2c1`, with 300 nM; and `O=C(N[C@@H]1COC1=O)c1ccc2ccccc2c1`, with 3200 nM; and `O=C(CCc1ccccc1)N[C@@H]1COC1=O`, with 6000 nM.
As to `O=C1OCC1CCCCc1ccccc1` (racemic), the IC50 in data set [1] is 11000 nM.
Still for that read-out and setting: then `O=C(CCc1ccccc1)N[C@@H](CO)C(=O)O`, with greater than 100000 nM.
Still for that read-out and setting: then `O=C(CCc1ccccc1)NC1CCC1`, with greater than 100000 nM; and `O=C(N[C@H]1COC1=O)OCc1ccccc1`, with 2960 nM; and `O=C(N[C@H]1COC1=O)c1cccc2ccccc12`, with 50000 nM.
`O=C(N[C@H]1COC1=O)c1ccc2ccccc2c1`: the IC50 in data set [1] came to 160 nM.
Regarding `O=C(Cc1ccccc1)N[C@H]1COC1=O`, the IC50 in data set [1] was 1850 nM.
With `O=C(N[C@H]1COC1=O)c1ccccc1`, the IC50 in data set [1] turned out to be 1700 nM.
The same measure, in the same setting: in the case of `O=C(CCc1ccccc1)N[C@H]1CCOC1=O` it was greater than 100000 nM.
Same read-out and setting: in the case of `CCc1ccc(C(=O)N[C@H]2COC2=O)cc1` it was 102 nM.
The same measure, in the same setting: in the case of `C[C@@H]1OC(=O)[C@@H]1NC(=O)CCc1ccccc1` it was 3200 nM; in that of `O=C(N[C@H]1CCOC1=O)c1ccc2ccccc2c1`, greater than 100000 nM.
Consider `O=C(N[C@H]1COC1=O)c1ccc(C(=O)Oc2ccccc2)cc1`, for which the half-maximal inhibitory concentration (IC50) in data set [1] was found to be 300 nM.

B1: N-acylethanolamine-hydrolyzing acid amidase (Rattus norvegicus), Q5KTC7 (protein)
chain: MGTPAIRAACHGAHLALALLLLLSLSDPWLWATAPGTPPLFNVSLDAAPELRWLPMLQHYDPDFVRAAVAQVIGDRVPQWILEMIGEIVQKVESFLPQPFTSEIRGICDYLNLSLAEGVLVNLAYEASAFCTSIVAQDSQGRIYHGRNLDYPFGNALRKLTADVQFVKNGQIVFTATTFVGYVGLWTGQSPHKFTISGDERDKGWWWENMIAALSLGHSPISWLIRKTLTESEDFEAAVYTLAKTPLIADVYYIVGGTSPQEGVVITRDRGGPADIWPLDPLNGAWFRVETNYDHWEPVPKRDDRRTPAIKALNATGQAHLSLETLFQVLSVFPVYNNYTIYTTVMSAAEPDKYMTMIRNPS
For B1, the Km (commonly the concentration of substrate that gives half-maximal velocity) turned out to be 156 µM in data set [5] and 129 µM in data set [7]. Moreover, the Vmax – broadly, the rate approached at saturating substrate – in data set [6] worked out at 6.2 nmol/min; in data set [8], 10.8 nmol/min.
